This passage reports Activity results from ChEMBL document CHEMBL3872233, “Topical Treatment of Leishmania tropica Infection Using (-)-α-Bisabolol Ointment in a Hamster Model: Effectiveness and Safety Assessment” (J Nat Prod, 2016).

The source made the active and inactive calls. The rule behind the calls is not given here.

The subject of data set [1] is Syrian golden hamster. Briefly: Toxicity in Syrian hamster infected with Leishmania tropica MHOM/MA/1988/LEM1314 promastigotes assessed as spleen weight at 200 mg/kg administered through oral gavage for 3 weeks starting at week 7 post infection measured 1 week post last dose (reference value: 178.8 +/- 1.2 mg). Format: organism-based, Mesocricetus auratus. The settings on record: in vivo, 168 h.

Data set [2] relates to Leishmania tropica. Briefly: Antileishmanial activity against Leishmania tropica MHOM/MA/1988/LEM1314 promastigotes infected in Syrian hamster assessed as reduction in lesion thickness at 1 % administered once daily tropically on footpad for 3 weeks starting at week 7 post infection measured 1 week post last dose relative to control. Format: functional. Further details: scale not given: the % may be the effect or the level left. An outline of the steps:
(§1)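 L. tropica stationary-phase promastigotes (3 × 10^7 in 50 μL PBS) injected into the left hind footpad. Treatment began at week 7 (+75% footpad thickness) and ran daily for 21 days, n = 10/group. Routes were 50 mg ointment on the lesion (cetyl alcohol/lanolin/petrolatum base), gavage in olive oil, or intralesional meglumine antimoniate 2 mg SbV/kg. Lesion thickness was measured weekly against base-only ointment; sacrifice was 1 week after the last dose.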

Data set [3] concerns Leishmania tropica. Briefly: Antileishmanial activity against Leishmania tropica MHOM/MA/1988/LEM1314 promastigotes infected in Syrian hamster assessed as reduction in parasite load in liver at 2 mg/kg administered intralesionally once daily on footpad for 3 weeks starting at week 7 post infection measured 1 week post last dose by qPCR analysis relative to control. It counts as functional, organism-based. An outline of the steps:
(§2)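 Hamsters were infected in the footpad and treated daily for 21 days from week 7 post-infection, n = 10/group, and sacrificed 1 week after the last dose. Footpad skin, liver and spleen DNA was assayed by L. tropica-specific TaqMan qPCR (chromosome 29 target), in triplicate with 50 ng DNA per 25 μL reaction. Load was interpolated from Ct on a calibration curve of promastigote DNA, relative to base-ointment controls.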
(Quantitative PCR measures a nucleic acid by following its amplification.)

In data set [4] the test system is Syrian golden hamster. Briefly: Toxicity in Syrian hamster infected with Leishmania tropica MHOM/MA/1988/LEM1314 promastigotes assessed as liver weight at 1 % administered tropically on footpad for 3 weeks starting at week 7 post infection measured 1 week post last dose (reference value: 3.3 +/- 0.2 g). It counts as organism-based, Mesocricetus auratus. Conditions: in vivo, topical_or_ocular, 168 h. In a few lines: (§3)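 Infected hamsters were treated daily for 21 days from week 7 post-infection (ointment 1–5%, 200 mg/kg gavage, or intralesional meglumine antimoniate 2 mg SbV/kg). Clinical signs and body weight were monitored during treatment and a 7-day follow-up. After sacrifice, liver and spleen were weighed and serum ALP, ALT, creatinine, urea and AST were measured with kits, compared with untreated infected animals.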

Data set [5] deals with Syrian golden hamster. Briefly: Toxicity in Syrian hamster assessed as stress at 500 mg/kg, po or 5 % administered tropically on footpad for 28 days. The settings on record: in vivo, 672 h. It counts as organism-based, Mesocricetus auratus.
Data set [6] deals with Syrian golden hamster. Briefly: Toxicity in Syrian hamster infected with Leishmania tropica MHOM/MA/1988/LEM1314 promastigotes assessed as mean serum AST levels at 2.5 % administered tropically on footpad for 3 weeks starting at week 7 post infection measured 1 week post last dose (reference value: 77.1 +/- 0.9 U/L). Conditions: in vivo, topical_or_ocular, 168 h. Format: organism-based, Mesocricetus auratus.

Data set [7] relates to Syrian golden hamster. Briefly: Toxicity in Syrian hamster infected with Leishmania tropica MHOM/MA/1988/LEM1314 promastigotes assessed as liver weight at 200 mg/kg administered through oral gavage for 3 weeks starting at week 7 post infection measured 1 week post last dose (reference value: 3.3 +/- 0.2 g). Conditions: in vivo. Format: organism-based, Mesocricetus auratus. An outline of the steps:
as §3

For data set [8], the system named is Syrian golden hamster. Briefly: Toxicity in Syrian hamster infected with Leishmania tropica MHOM/MA/1988/LEM1314 promastigotes assessed as mean serum AST levels at 200 mg/kg administered through oral gavage for 3 weeks starting at week 7 post infection measured 1 week post last dose (reference value: 77.1 +/- 0.9 U/L). It counts as organism-based, Mesocricetus auratus. The settings on record: in vivo, 168 h.

Data set [9] relates to Syrian golden hamster. Briefly: Toxicity in Syrian hamster assessed as spleen weight at 500 mg/kg administered through oral gavage for 28 days (reference value: 179.4 +/- 19.8 mg). Conditions: in vivo, 672 h. Format: organism-based, Mesocricetus auratus.
Data set [10] has as its system Leishmania tropica. Briefly: Antileishmanial activity against Leishmania tropica MHOM/MA/1988/LEM1314 promastigotes infected in Syrian hamster assessed as reduction in amastigote levels in foodpad skin macerate at […] administered once daily through oral gavage for 3 weeks starting at week 7 post infection measured 1 week post last dose by Giemsa staining-based method. Format: functional.

In data set [11] the test system is Syrian golden hamster. Briefly: Toxicity in Syrian hamster infected with Leishmania tropica MHOM/MA/1988/LEM1314 promastigotes assessed as mean serum creatinine levels at 5 % administered tropically on footpad for 3 weeks starting at week 7 post infection measured 1 week post last dose (reference value: 0.19 mg/dl). It counts as organism-based, Mesocricetus auratus. The settings on record: in vivo, topical_or_ocular, 168 h.

Data set [12] relates to Leishmania tropica. Briefly: Antileishmanial activity against Leishmania tropica MHOM/MA/1988/LEM1314 promastigotes infected in Syrian hamster assessed as reduction in parasite load in foodpad skin at 200 mg administered once daily through oral gavage for 3 weeks starting at week 7 post infection measured 1 week post last dose by qPCR analysis relative to control. Format: functional. Further details: scale not given: the % may be the effect or the level left. In a few lines: as §2

In data set [13] the test system is Leishmania tropica. Briefly: Antileishmanial activity against Leishmania tropica MHOM/MA/1988/LEM1314 promastigotes infected in Syrian hamster assessed as reduction in lesion thickness at 5 % administered once daily tropically on footpad for 3 weeks starting at week 7 post infection measured 1 week post last dose relative to control. Further details: scale not given: the % may be the effect or the level left. It counts as functional. In a few lines: as §1

For data set [14], the system named is Syrian golden hamster. Briefly: Toxicity in Syrian hamster assessed as spleen weight at 5 % administered tropically on footpad for 28 days (reference value: 179.4 +/- 19.8 mg). The settings on record: in vivo, topical_or_ocular, 672 h. It counts as organism-based, Mesocricetus auratus.
The test system of data set [15] is Syrian golden hamster. Briefly: Toxicity in Syrian hamster assessed as liver weight at 500 mg/kg administered through oral gavage for 28 days (reference value: 4.1 +/- 0.7 g). It counts as organism-based, Mesocricetus auratus. The settings on record: in vivo, 672 h.
The test system of data set [16] is Syrian golden hamster. Briefly: Toxicity in Syrian hamster infected with Leishmania tropica MHOM/MA/1988/LEM1314 promastigotes assessed as urea levels at 2.5 % administered tropically on footpad for 3 weeks starting at week 7 post infection measured 1 week post last dose (reference value: 32.5 +/- 0.8 mg/dl). Format: organism-based, Mesocricetus auratus. The settings on record: in vivo, topical_or_ocular, 168 h.

For data set [17], the system named is Syrian golden hamster. Briefly: Toxicity in Syrian hamster assessed as mean serum ALP levels at 5 % administered tropically on footpad for 28 days (reference value: 14.4 +/- 2 U/L). Format: organism-based, Mesocricetus auratus. Conditions: in vivo, topical_or_ocular, 672 h.
Data set [18] deals with Syrian golden hamster. Briefly: Toxicity in Syrian hamster infected with Leishmania tropica MHOM/MA/1988/LEM1314 promastigotes assessed as mean serum ALP levels at 5 % administered tropically on footpad for 3 weeks starting at week 7 post infection measured 1 week post last dose (reference value: 14.4 +/- 0.9 U/L). It counts as organism-based, Mesocricetus auratus. Conditions: in vivo, topical_or_ocular, 168 h.

The test system of data set [19] is Syrian golden hamster. Briefly: Toxicity in Syrian hamster assessed as liver weight at 5 % administered tropically on footpad for 28 days (reference value: 4.1 +/- 0.7 g). The settings on record: in vivo, topical_or_ocular, 672 h. It counts as organism-based, Mesocricetus auratus.
The subject of data set [20] is Leishmania tropica. Briefly: Antileishmanial activity against Leishmania tropica MHOM/MA/1988/LEM1314 promastigotes infected in Syrian hamster assessed as reduction in parasite load in liver at 2.5 % administered once daily tropically on footpad for 3 weeks starting at week 7 post infection measured 1 week post last dose by qPCR analysis relative to control. Format: functional, tissue-based. An outline of the steps: as §2

The test system of data set [21] is Syrian golden hamster. Briefly: Toxicity in Syrian hamster infected with Leishmania tropica MHOM/MA/1988/LEM1314 promastigotes assessed as urea levels at 1 % administered tropically on footpad for 3 weeks starting at week 7 post infection measured 1 week post last dose (reference value: 32.5 +/- 0.8 mg/dl). It counts as organism-based, Mesocricetus auratus. The settings on record: in vivo, topical_or_ocular, 168 h.

The subject of data set [22] is Syrian golden hamster. Briefly: Toxicity in Syrian hamster infected with Leishmania tropica MHOM/MA/1988/LEM1314 promastigotes assessed as diarrhea at 200 mg/kg administered through oral gavage for 3 weeks starting at week 7 post infection measured during compound dosing or measured 1 week post last dose. It counts as organism-based, Mesocricetus auratus. Conditions: in vivo, 168 h. In a few lines:
as §3

Take `CC(C)=CCC[C@](C)(O)[C@@H]1CC=C(C)CC1` [LEVOMENOL]: the Activity is given as 177.3 mg in the data set with Syrian golden hamster [1]; 49% in the data set with Leishmania tropica [2]; 3.2 g in the data set with Syrian golden hamster [4]; “Non-Toxic” with Syrian golden hamster [5]; 87 U/L with Syrian golden hamster [6]; 3 g with Syrian golden hamster [7]. In addition, the Activity was found to be 77.9 U/L with Syrian golden hamster [8]; 181.2 mg in the data set on Syrian golden hamster [9]; 0.18 mg/dL in the data set with Syrian golden hamster [11]; 74% in the data set with Leishmania tropica [12]; 55.2% with Leishmania tropica [13]; 180.2 mg with Syrian golden hamster [14]. The Activity came to 3.5 g in the data set on Syrian golden hamster [15]; 33.6 mg/dL in the data set with Syrian golden hamster [16]; 14.1 U/L with Syrian golden hamster [17]; 14.7 U/L in the data set on Syrian golden hamster [18]; 3.4 g in the data set with Syrian golden hamster [19]; 33.7 mg/dL in the data set with Syrian golden hamster [21]. Also, the Activity entry in the data set on Syrian golden hamster [22] was “Non-Toxic”. The result with Leishmania tropica [3], in the data set on Leishmania tropica [10] and in the data set on Leishmania tropica [20] was Active.
